The record followed here is ChEMBL document CHEMBL1135644, “Effect of spermine conjugation on the cytotoxicity and cellular transport of acridine” (J Med Chem, 2002).

Test [1] has as its system L1210. As to the kind of experiment: In vitro 50% cell growth inhibition by the compound in L1210 cells (control) with 5 mM DFMO addition. The note with it: Mus musculus. Format: functional, cell-based. The method, boiled down: (§1)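 L1210 cells were seeded at 5 × 10^4 cells/mL, and conjugate plus 5 mM DFMO were added at seeding with 2 mM aminoguanidine present. After 48 h, growth was read by MTT at 540 nm relative to DFMO-only controls.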

The subject of test [2] is L1210. As to the kind of experiment: Cellular uptake of conjugates in L1210 cells (control) at a concentration of 10 uM (+/-15% SEM). Format: functional, cell-based. The note with it: Mus musculus. The method, boiled down:
(§2)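 L1210 cells were seeded at 2 × 10^5 cells/mL with conjugate added at seeding, in medium containing 2 mM aminoguanidine, and cultured 24 h. Washed cells were extracted in 0.2 N HClO4/2 M NaCl for 16 h at 4 °C. Intracellular conjugate was quantified by fluorimetry and expressed as nmol/mg protein. Mean of three determinations (±15%).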

Test [3] relates to L1210. Kind of test: Cellular uptake of conjugates in L1210 cells (control) at a concentration of 5 uM (+/-15% SEM). Format: functional, cell-based. The note with it: Mus musculus. The essentials:
as §2

The test system of test [4] is L1210. As to the kind of experiment: In vitro 25% cell growth inhibition by the compound in L1210 cells with 5 mM DFMO addition. As to conditions: Mus musculus. Format: functional. The essentials: as §1
Test [5] is described as follows: Ratio of cellular uptake in CHO cells to that of CHO-MG cells at 2.5 uM. Format: functional.
Test [6] in a line: Ratio of cellular uptake in CHO cells to that of CHO-MG cells at 10 uM. Format: functional.
Test [7] has as its system CHO-MG. Kind of test: Cellular uptake of conjugates in CHO-MG cells at a concentration of 2.5 uM (+/-15% SEM). The note with it: Cricetulus griseus. Format: functional, cell-based. The method, boiled down:
(§3)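 Conjugates added 24 h after seeding (1 × 10^5 cells/mL, RPMI 1640 with 10% FCS and 2 mM aminoguanidine; proline added for CHO-MG) and left for 24 h. Cells were washed in 0.14 M NaCl, sonicated in 0.2 N HClO4/2 M NaCl and held 16 h at 4 °C. Conjugate in the supernatant was measured by fluorimetry against standards and expressed per mg protein (Folin). Mean of three determinations (±15%).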

In test [8] the test system is CHO-MG. Kind of test: In vitro 50% cell growth inhibition by the compound in CHO-MG cells (control). Format: functional, cell-based. The note with it: Cricetulus griseus. The method, boiled down:
(§4)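 CHO or CHO-MG cells were trypsinized and plated singly at 2 × 10^3 cells/mL in RPMI 1640/10% FCS with 2 mM aminoguanidine (proline for CHO-MG). Conjugates were added after overnight incubation, with 48 h exposure. Growth was read by MTT formazan absorbance at 540 nm relative to untreated controls. The value is the concentration giving 25% or 50% growth inhibition.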

Test [9] deals with L1210. As to the kind of experiment: Cellular uptake of conjugates in L1210 cells pretreated with 5 mM DFMO at a concentration of 10 uM (+/-15% SEM). Format: functional, cell-based. As to conditions: Mus musculus. The method, boiled down:
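L1210 cells were seeded at 10^5 cells/mL in medium with 5 mM DFMO, and conjugates were added 24 h later. Cells were harvested after a further 24 h, extracted in 0.2 N HClO4/2 M NaCl and assayed by fluorimetry, expressed per mg protein. Mean of three determinations (±15%).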

Test [10] deals with L1210. As to the kind of experiment: In vitro 50% cell growth inhibition by the compound in L1210 cells. Format: functional, cell-based. As to conditions: Mus musculus. The essentials:
(§5)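 L1210 cells were seeded at 5 × 10^4 cells/mL with conjugate added at seeding, in medium with 2 mM aminoguanidine, for 48 h exposure. Growth was measured by MTT absorbance at 540 nm relative to untreated controls.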

For test [11], the system named is CHO-MG. Kind of test: Cellular uptake of conjugates in CHO-MG cells at a concentration of 10 uM (+/-15% SEM). Format: functional, cell-based. The note with it: Cricetulus griseus. The method, boiled down: as §3
Test [12] deals with CHO. As to the kind of experiment: Cellular uptake of conjugates in CHO cells at a concentration of 10 uM (+/-15% SEM). Format: functional, cell-based. The note with it: Cricetulus griseus. The essentials:
as §3

Test [13] has as its system CHO. As to the kind of experiment: In vitro 50% cell growth inhibition by the compound in CHO cells (control). Format: functional, cell-based. As to conditions: Cricetulus griseus. The method, boiled down: as §4
Test [14] relates to L1210. As to the kind of experiment: Cellular uptake of conjugates in L1210 cells in presence of 500 uM SPD at a concentration of 10 uM (+/-15% SEM). Format: functional, cell-based. As to conditions: Mus musculus. The method, boiled down:
(§6)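 Same as the L1210 uptake assay: seeded at 2 × 10^5 cells/mL, conjugate plus 500 μM spermidine added together at seeding, 24 h exposure. Extraction in HClO4/NaCl, fluorimetric quantitation, normalized to protein. Mean of three determinations (±15%).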

The test system of test [15] is CHO. Kind of test: Cellular uptake of conjugates in CHO cells at a concentration of 2.5 uM (+/-15% SEM). Format: functional, cell-based. As to conditions: Cricetulus griseus. The essentials: as §3
The next test relates to Nucleic Acid. Kind of test: Drug concentration required to produce 50% inhibition of fluorescence bound ethidium to CT-DNA (1.26:1) (+/-SEM 5%). Format: functional. The note with it: Bos taurus. The method, boiled down:
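Ethidium displacement: 1 μM CT-DNA with 1.26 μM ethidium bromide; conjugate stock added serially. Fluorescence was read at excitation 546 nm and emission 595 nm. The value is the conjugate concentration cutting DNA-bound ethidium fluorescence by 50%. Mean of three determinations (±5%).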

Test [16] concerns L1210. As to the kind of experiment: In vitro 25% cell growth inhibition by the compound in L1210 cells. Format: functional. The note with it: Mus musculus. The essentials: as §5
The subject of test [17] is L1210. Kind of test: Cellular uptake of conjugates in L1210 cells in presence of 500 uM SPD at a concentration of 5 uM (+/-15% SEM). Format: functional, cell-based. The note with it: Mus musculus. The method, boiled down: as §6
The test system of test [18] is L1210. Kind of test: Inhibition of [14C]SPD uptake by the compound in 5 min initial rate transport assay in L1210 cells. Format: functional, cell-based, Mus musculus.

On to `Cl.NCCCNCCCCNCCCNCCCNC(=O)c1c2ccccc2nc2ccccc12`, for which the half-maximal inhibitory concentration (IC50) with L1210 [1] was 2.2 µM; in the test on CHO-MG [8], 35 µM; with L1210 [10], 43 µM; in the test with CHO [13], 30 µM. For the same compound, the Uptake (nM (mg of protein)-1) with L1210 [2] worked out at 0.239; in the test with L1210 [3], 0.086; in the test on CHO-MG [7], 0.017; in the test with L1210 [9] it was 0.587; in the test on CHO-MG [11] it was 0.108; in the test on CHO [12] it was 0.1. For the same compound, the figures for the Uptake (nM (mg of protein)-1) in the test on L1210 [14], with CHO [15] and in the test on L1210 [17] were 0.221, 0.014 and 0.073, respectively. In addition, the 25% effect concentration (IC25) was determined as 0.09 µM in the test on L1210 [4] and 22 µM in the test with L1210 [16]. Besides, the Ratio is on record as 0.83 in [5] and 0.93 in test [6]. This compound showed a Concentration for 50% ethidium displacement from DNA (C50) in the test on Nucleic Acid of 120 nM. This compound came in with a Ki in the test with L1210 [18] of 0.097 µM.

In general, IC50 refers to the concentration needed to halve the response being measured. One may read the IC25 as the point of the concentration-response curve where the effect stands at 25%. By Ki is commonly meant the dissociation constant of the complex between target and ligand, obtained from inhibition or displacement. High values mean a looser hold on the target, low ones a stronger hold on the target.
